# High-throughput results: PubChem BioAssay, several laboratories
# This excerpt belongs to a sample that is enriched for hits.
# V-ATPase pHluor: regulators of yeast V-ATPase proton pumping, primary screen, pHLuorin cytosolic pH fluorescence. 350,000 compounds, 0.37% hits. response, % at 10 µM. AID 504577, 2011. S. cerevisiae; in the data active = response mostly above about 7.3%, no sharp cut-off; inactive = mostly below about 5.4%; note: actives read high
# KCC2 mod: KCC2 cotransporter modulators, thallium flux, primary screen, cell-based, HEK293 KCC2, FluoZin-2 fluorescence, MLSMR. KCC2 cells, thallium flux FluoZin-2 fluorescence. B-score of Tl+ flux slope (higher = more flux/activation; lower = inhibition) at 10 µM. 190,000 compounds, 2.2% hits. AID 1456, 2008;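 active = thallium flux slope and its plate-corrected score both differing from the plate sample mean at a set confidence after two filtering rounds, in either direction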;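 note: slope of fluorescence scaled to starting intensity during 10 to 20 s after thallium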
# Dynein cargo inh: inhibitors of GR-EGFP nuclear translocation, primary screen, dynein cargo transport inhibitor project, imaging, high-content, 3617.4 mouse cells | AID 1381, 2008 | test concentration mostly 20 µM; stimulated with dexamethasone, 1 µM; hits give low values | z-score, hits read low | 220,000 compounds, 0.47% hits;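 active = plate z-score of nuclear minus cytoplasmic receptor signal below a set negative limit, without overly bright fluorescence or cell loss, cut at about -3.5 in these data, passing the limit was not always enough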;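 note: z-score of nuclear minus cytoplasmic ring GR-EGFP intensity difference per well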
#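 Also added – dexamethasone, 1.0 µM final · Buffer or medium – tet-free, stripped-serum medium · Schedule – induction 48 h, compound 1 h, agonist 30 min · Detection – formaldehyde fixation, Hoechst nuclear stain, 10x automated fluorescence imaging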
# p-CIP stab down: p/CIP-EGFP fusion destabilizers, primary screen, fluorescence, F442A cells | 290,000 compounds, 0.01% hits | 16 h | decrease of EGFP signal, % at 10 µM | Q05BA5;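 active = EGFP signal decrease of at least 30% at 10 µM or well 3 SD below plate mean, unless failing retest; inactive = the rest, including hits failing retest or dose response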
# ABCB6 inh MLPCN: ABCB6 transporter inhibitors, primary screen, K562-ABCB6 cells, flow cytometry, MLPCN library | 360,000 compounds, 0.19% hits | fluorescence ratio to DMSO, % at 10 µM | K562-ABCB6 porphyrin accumulation, 1 h; hits give low values | AID 602162, 2011 | ATP-binding cassette sub-family B member 6 (Homo sapiens), Q9NP58;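 active = fluorescence ratio to DMSO below 75%, the collection mean minus 3 SD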;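 note: signal is porphyrin accumulated inside mitochondria; lower ratio means ABCB6 inhibition with less porphyrin fluorescence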
# Hits are given with their value; - = inactive; . = no result shown.
SMILES,V-ATPase pHluor,KCC2 mod,Dynein cargo inh,p-CIP stab down,ABCB6 inh MLPCN
CCOC(=O)c1c(NC(=S)NC)sc2c1CC(C)(C)SC2,-,37,-,-,-
CCCNC(=O)c1onc(CSc2ccccn2)c1C(=O)NCCC,21.6,-,-,-,-
O=C(CSc1cccc2cccnc12)Nc1cccc(S(=O)(=O)N2CCOCC2)c1,-,-,-,-,-
Cn1nnc(C(O)CNCc2cccs2)n1 (stereo not drawn),-,-,-,-,-
CC(C)(C)NC(=O)C(=O)NNC(=O)COc1ccc(Br)cc1,-,20,-,-,-
C#CC(c1ccccc1)(c1ccccc1)n1ccnc1,-,.,.,.,-
CC1CCc2c(nc3ncnn3c2NCCc2ccccc2F)C1 (stereo not drawn),-,-,-,-,-
Cc1ccc(S(=O)(=O)NN=C2CCc3ccccc32)cc1,-,.,.,.,-
CSc1ccc(OC2(C)CCN(Cc3ccc(-c4ccccn4)cc3)C2)cc1 (stereo not drawn),.,.,.,.,-
COc1ccc(/C=C/C(=O)C2C(=O)C=C(C)OC2=O)cc1O (stereo not drawn),-,-,-,-,68
COc1ccc(-c2cc(C)nc3c(-c4ccccc4)cnn23)cc1,99.6,-,-,-,-
Cc1ccc(-n2nnc3c(=O)n(CC(=O)NCc4ccco4)cnc32)cc1,-,-,-,-,-
O=C1C(=O)c2cccnc2-c2ncccc21,.,.,.,.,-
COC(=O)C1(C)COP(=O)(NC23CC4CC(CC(C4)C2)C3)OC1 (stereo not drawn),-,.,.,.,-
O=[N+]([O-])c1c(Nc2ccccn2)cc(Cl)c2nonc12,33.0,-,-,-,-
O=C1ON=C(c2ccccc2)/C1=C/c1ccc(OS(=O)(=O)c2ccccc2)cc1,-,-,-4.02,-,-
COc1ccc(CC2(CO)CCN(Cc3cccnc3)CC2)cc1,-,-,-,-,-
COCCNC(=O)C1CCN(Cc2cccc(OCc3ccccc3)c2)CC1,13.0,.,.,-,-
CC(C)N(Cc1nc(-c2ccc(Cl)cc2)no1)C(=O)CN(C)S(=O)(=O)c1ccc(Cl)cc1,-,.,-,-,-
N#Cc1sc(=O)[nH]c1Cl,-,.,.,.,-
N#CCCN(C(=O)Nc1ccccc1)C1CCCCC1,-,.,.,.,-
Cc1ccc2nc(SCC(=O)N3CCOCC3)[nH]c2c1,-,-,-,-,-
CC(/C=C(\NC(=O)c1ccccc1)C(=O)N=Nc1c(O)[nH]c2ccc(C)cc12)=C\c1ccccc1,-,-,-,-,73.0
CN(Cc1ccccc1)C(=O)c1cccc(NC(=O)Cc2ccc(NC(=O)C3CCCN(C(=O)C4CCCC4)C3)cc2)c1 (stereo not drawn),-,.,.,.,-
Cc1cccc(C)c1NC(=S)NC(=O)c1ccc(Br)o1,-,192,-,-,-
SMILES,V-ATPase pHluor,KCC2 mod,Dynein cargo inh,p-CIP stab down,ABCB6 inh MLPCN
Cc1cc(-c2ccccc2)n2ncc(-c3ccccc3)c2n1,-,-,-,-,-
C[C@@H]1CN([C@H](C)CO)C(=O)CCCn2nncc2CO[C@H]1CN(C)C(=O)c1ccc2ccn(C)c2c1,-,.,.,.,-
COc1ccc(NC(=O)/C(Cl)=C(/Cl)S(=O)Cc2ccc(Cl)cc2)cn1 (stereo not drawn),-,.,-5.44,.,37.0
O=[N+]([O-])c1sccc1CS(=O)(=O)c1ccccc1,-,-,-,-,-
CCOc1ccc(NC(=S)N=Nc2c(O)[nH]c3ccccc23)cc1,-,4.38,-,-,-
O=C(NC(=S)N(CCc1ccccc1)CCc1ccccc1)c1ccco1,-,44.5,-,-,-
COC(=O)c1c(NC(C)=O)sc2c1CCCC2,-,-,-,-,-
COc1ccc(N2C(=O)CC(Sc3ccccc3C(=O)O)C2=O)c([N+](=O)[O-])c1 (stereo not drawn),-,-,-,-,-
Cc1cc(NC(=O)C2CC(=O)OC2c2ccccc2)no1 (stereo not drawn),-,-,-,-,74.0
O=C(Nc1ccccc1)NC1(C(=O)N2CCN(c3ncccn3)CC2)CCCCC1,15.8,-,-,-,-
Cn1c(N)c(C(=O)CCl)c(=O)n(Cc2ccccc2)c1=O,-,-,-5.95,-,-
CC(=O)c1cccc(NC(=S)NC(=O)c2cccc(C)c2)c1,-,8.44,-,-,-
C[C@H](CO)N1C[C@H](C)[C@@H](CN(C)Cc2ccc(C(=O)O)cc2)Oc2c(cccc2N(C)C)C1=O,-,.,.,.,-
COC(=O)C(NC(=O)c1ccccc1)=C1CCCCC1,-,.,-,-,74.0
CCOc1ccccc1-c1nnc(SCC(=O)NC2(C#N)CCCC2)o1,-,.,.,.,-
CCC(C)NC(=O)Cc1ccc(-c2ccccc2)cc1 (stereo not drawn),87.6,-,-,-,-
CCOC(=O)c1ccc(NC(=O)C(=O)NCc2ccccn2)cc1,-,-,-,-,-
O=C(c1ccco1)N1CCN(C(c2ccccc2)c2nnnn2C2CCCC2)CC1 (stereo not drawn),-,-,-,-,-
CC1(C(=O)NS(=O)(=O)c2cccs2)CCN1C(=O)C1(c2ccc(Cl)cc2)CC1 (stereo not drawn),.,.,.,.,-
O=C(CBr)Nc1c2c(nn1-c1ccccc1)CSC2,11.0,.,.,-,-
O=C(CN1CCN(CC(=O)Nc2ccccn2)CC1)Nc1ccccn1,-,-4.34,-,-,-
S=c1[nH]nc(COc2ccccc2)n1Cc1ccccc1,-,-,-,-,-
COc1ccc(OCC(=O)NNC(=O)C(=O)Nc2ccc(C)cc2)cc1,-,21.9,-,-,-
O=C(NC1CCN(Cc2ccccc2)CC1)c1[nH]c(C(F)(F)F)nc1-c1ccccc1,.,.,.,.,-
O=C(CSCc1ccccc1)N=Nc1c(O)[nH]c2ccccc12,-,8.59,-,-,-
